Reference: ChEMBL document CHEMBL4706601, “The endocannabinoid system dual-target ligand N-cycloheptyl-1,2-dihydro-5-bromo-1-(4-fluorobenzyl)-6-methyl-2-oxo-pyridine-3-carboxamide improves disease severity in a mouse model of multiple sclerosis” (Eur J Med Chem, 2020)
The source made the active and inactive calls.

Key:
[1] = biological target: Cannabinoid receptor 2 (Mus musculus) (UniProt P47936); test: Agonist activity at CB2R in LPS induced mouse BV2 cells assessed as increase in IL-10 secretion at 10 uM preincubated with CB2R antagonist, SR144528 for 15 mins followed by compound additon for 30 mins after LPS stimulation for 4 hrs by ELISA; type: cell-based; settings: BV-2, time 270.0 min
Chain of Cannabinoid receptor 2 (Mus musculus) (P47936 whole entry): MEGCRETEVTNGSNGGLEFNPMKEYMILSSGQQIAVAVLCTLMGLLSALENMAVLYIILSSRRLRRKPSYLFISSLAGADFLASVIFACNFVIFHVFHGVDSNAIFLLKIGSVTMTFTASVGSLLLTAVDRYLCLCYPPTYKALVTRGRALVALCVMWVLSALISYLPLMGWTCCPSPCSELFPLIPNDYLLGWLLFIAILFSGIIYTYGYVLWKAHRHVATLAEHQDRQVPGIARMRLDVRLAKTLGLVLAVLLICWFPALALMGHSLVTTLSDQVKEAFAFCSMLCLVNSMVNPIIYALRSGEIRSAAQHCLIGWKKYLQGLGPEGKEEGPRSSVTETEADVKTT
How it was run: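 BV-2 murine microglia grown in high-glucose DMEM with 10% FBS. Treatments in FBS-free medium: test agonist 10 μM for 30 min, then LPS 5 μg/ml for 4 h; SR144528 10 μM given 15 min before agonist. DMSO ≤0.1% final. Medium spun 10 min at 1000×g; IL-1β, IL-6, IL-10 quantified by ELISA; three independent experiments in duplicate.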

Mus musculus [2] = test: Antinociceptive activity in CD-1 albino mouse model of oxaliplatin-induced neuropathic pain assessed as decrease in pain-related behaviour at 10 mg/kg, po pretreated with CB1R antagonist, SR141716A for 15 mins before compound addition treated on day 15 post oxaliplatin treatment and measured after 15 to 75 mins post dose by cold plate test; type: functional, organism-based; settings: time 15-75 min
How it was run: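 Male CD-1 mice (22-25 g) given oxaliplatin 2.4 mg/kg i.p. in 5% glucose on days 1-2, 5-9, 12-14; tested day 15. Compound in 1% carboxymethylcellulose orally at 5, 10, 20, 50 mg/kg. Cold plate licking latency at 15, 30, 45, 60, 75 min post dose. Selective CB1R and CB2R antagonists co-tested. 16 mice per treatment across 2 sessions; one-way ANOVA with Bonferroni.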

Mus musculus [3] = test: In vivo agonist activity at CB1R in C57BL/6J mouse assessed as functional CB1R level in brain at 10 mg/kg, ip after 20 days by [35S]GTPgammaS assay; type: organism-based; settings: time 20.0 day
How it was run: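 After 20 days of EAE treatment, half-brain membranes (20 µg) pre-incubated 30 min at 37 °C with adenosine deaminase 0.5 units/mL, 30 μM GDP, 0.2 nM [35S]GTPγS at pH 7.4. Stimulated by CP55,940 1 μM, SR141716A 1 μM, both, or vehicle for 1 h at 30 °C; nonspecific with 10 μM GTPγS; expressed as % of vehicle control.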

Mus musculus [4] = test: Antiinflammatory activity in MOG (35 to 55 residues)/pertussis toxin-induced experimental autoimmune encephalomyelitis C57BL/6J mouse model assessed as improvement in disease severity at 10 mg/kg, ip dosed once daily for 20 days starting from day 10 to 16 post immunization and measured at day 5 to 9 post treatment; type: functional, organism-based; settings: time 5-9 day
How it was run: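 Active EAE in mice: 200 µg MOG35-55 in CFA (4 mg/ml M. tuberculosis) s.c. at hips and tail root, plus pertussis toxin 300 ng i.p. after immunization and 48 h later. Daily i.p. dosing (DMSO vehicle) for 20 days from each mouse's onset (day 10–16); onset = day 1. Daily clinical score; multiple t-tests with Holm-Sidak.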

Measured: Activity

Cc1c(Br)cc(C(=O)NC2CCCCCC2)c(=O)n1Cc1ccc(F)cc1
inactive: [1] | Mus musculus [2] | Mus musculus [3] | Mus musculus [4]
